Source: ChEMBL document CHEMBL1140712 (J Med Chem, 2008)

How the values were obtained:
Rattus norvegicus [1] = assay: Reduction of food intake in Sprague-Dawley rat at 12.5 umol/kg, po after 2 hrs relative to control; format: functional
Procedure, shortened: (§1)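 Male Sprague-Dawley rats, caged singly, kept 2 weeks on a reverse light cycle, freely fed, eight per group. Oral gavage of vehicle or compound 1 h before the dark cycle. Food intake measured 2 h postdose and compared with vehicle control.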

Rattus norvegicus [2] = assay: Reduction of food intake in Sprague-Dawley rat at 25 umol/kg, po after 2 hrs relative to control; format: functional; procedure, shortened: as §1
Rattus norvegicus [3] = assay: Reduction of food intake in Sprague-Dawley rat at 50 umol/kg, po after 2 hrs relative to control; format: functional; procedure, shortened: as §1
Rattus norvegicus [4] = assay: Reduction of food intake in Sprague-Dawley rat at 100 umol/kg, po after 2 hrs relative to control; format: functional; procedure, shortened: as §1
Rattus norvegicus [5] = species: Rattus norvegicus; assay: Reduction of food intake in Sprague-Dawley rat after 6 hrs relative to control; format: functional
Procedure, shortened: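 Male Sprague-Dawley rats, individually caged after 2 weeks on a reverse light cycle, freely fed, eight per group. Dosed by oral gavage 1 h before the dark cycle. Food intake measured 6 h postdose versus vehicle-treated rats.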

[6] = Half life in Sprague-Dawley rat at 5 mg/kg, iv; format: ADME, organism-based; design: dose 5 mg/kg, route intravenous; conditions: in vivo
[7] = Half life in Sprague-Dawley rat at 10 mg/kg, po; format: ADME, organism-based; design: dose 10 mg/kg, route oral; conditions: in vivo
[8] = Clearance in Sprague-Dawley rat at 5 mg/kg, iv; format: ADME, organism-based; design: dose 5 mg/kg, route intravenous; conditions: in vivo
[9] = Volume of distribution at steady state in Sprague-Dawley rat at 5 mg/kg, iv; format: ADME, organism-based; design: dose 5 mg/kg, route intravenous; conditions: in vivo, read-out: Vdss
[10] = Tmax in Sprague-Dawley rat at 10 mg/kg, po; format: ADME, organism-based; design: dose 10 mg/kg, route oral; conditions: in vivo
[11] = Cmax in Sprague-Dawley rat at 10 mg/kg, po; format: ADME, organism-based; design: dose 10 mg/kg, route oral; conditions: in vivo
[12] = AUC (0-infinity) in Sprague-Dawley rat at 5 mg/kg, iv; format: ADME, organism-based; design: time infinity, dose 5 mg/kg, route intravenous; conditions: plasma
[13] = AUC (0-infinity) in Sprague-Dawley rat at 10 mg/kg, po; format: ADME, organism-based; design: time infinity, dose 10 mg/kg, route oral; conditions: plasma
[14] = Oral bioavailability in Sprague-Dawley rat at 10 mg/kg; format: ADME, organism-based; conditions: in vivo
Rattus norvegicus [15] = assay: Reduction of body weight in Sprague-Dawley rat at 36 mg/kg, po, bid after 28 days relative to control; format: functional; design: scale not given: the % may be the effect or the level left
Procedure, shortened: (§2)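 Adult male Sprague-Dawley rats (250–400 g), caged separately with free access to food and water. Oral gavage of vehicle or drug for 28 days, with arms of 9, 18 and 36 mg/kg twice daily and 18 mg/kg once daily. Daily food intake and body weight recorded and compared with vehicle control.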

Rattus norvegicus [16] = assay: Reduction of body weight in Sprague-Dawley rat at 18 mg/kg, po, qd after 28 days relative to control; format: functional; design: scale not given: the % may be the effect or the level left; procedure, shortened: as §2
Rattus norvegicus [17] = assay: Reduction of body weight in Sprague-Dawley rat at 9 mg/kg, po, bid after 28 days relative to control; format: functional; design: scale not given: the % may be the effect or the level left; procedure, shortened: as §2
Rattus norvegicus [18] = assay: Reduction of body weight in Sprague-Dawley rat at 18 mg/kg, po, bid after 28 days relative to control; format: functional; design: scale not given: the % may be the effect or the level left; procedure, shortened: as §2
[19] = biological target: 5-hydroxytryptamine receptor 2A (Homo sapiens, UniProt P28223); assay: Agonist activity at human 5HT2A receptor expressed in HEK293 cells assessed as intracellular IP3 accumulation; format: functional, cell-based
Chain of 5-hydroxytryptamine receptor 2A (P28223 whole entry): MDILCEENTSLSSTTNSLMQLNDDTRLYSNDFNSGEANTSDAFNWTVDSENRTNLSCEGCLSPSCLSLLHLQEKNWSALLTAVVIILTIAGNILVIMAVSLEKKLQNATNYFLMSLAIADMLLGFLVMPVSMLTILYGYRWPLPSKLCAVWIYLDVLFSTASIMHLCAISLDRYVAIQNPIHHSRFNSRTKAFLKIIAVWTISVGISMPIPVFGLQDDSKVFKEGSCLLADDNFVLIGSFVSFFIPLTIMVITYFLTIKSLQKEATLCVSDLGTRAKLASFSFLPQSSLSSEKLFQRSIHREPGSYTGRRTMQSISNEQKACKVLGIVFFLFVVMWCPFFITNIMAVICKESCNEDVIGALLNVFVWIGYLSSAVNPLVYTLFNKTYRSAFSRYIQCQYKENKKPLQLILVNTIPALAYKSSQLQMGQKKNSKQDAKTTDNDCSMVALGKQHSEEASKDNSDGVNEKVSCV
Procedure, shortened: (§3)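 Functional agonist assay read out as [3H]phosphoinositol turnover; potency expressed as pEC50.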

[20] = biological target: T1, 5-hydroxytryptamine receptor 2C (Homo sapiens, UniProt P28335); assay: Agonist activity at human 5HT2C receptor expressed in HEK293 cells assessed as intracellular IP3 accumulation; format: functional, cell-based; procedure, shortened: as §3
T1 sequence (P28335 whole entry): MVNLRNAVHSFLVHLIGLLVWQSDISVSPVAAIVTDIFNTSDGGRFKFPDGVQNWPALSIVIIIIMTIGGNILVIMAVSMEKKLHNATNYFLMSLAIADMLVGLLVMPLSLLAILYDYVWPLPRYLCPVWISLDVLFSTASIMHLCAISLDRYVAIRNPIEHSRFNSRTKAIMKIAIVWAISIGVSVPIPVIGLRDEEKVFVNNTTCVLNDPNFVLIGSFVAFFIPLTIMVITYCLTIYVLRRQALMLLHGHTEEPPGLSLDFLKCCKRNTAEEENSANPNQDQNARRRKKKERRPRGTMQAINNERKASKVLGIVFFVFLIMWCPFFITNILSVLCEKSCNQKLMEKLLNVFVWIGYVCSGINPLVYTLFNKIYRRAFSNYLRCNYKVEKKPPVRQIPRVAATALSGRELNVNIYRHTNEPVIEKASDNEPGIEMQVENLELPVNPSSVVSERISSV

[21] = biological target: 5-hydroxytryptamine receptor 2B (Homo sapiens, UniProt P41595); assay: Agonist activity at human 5HT2B receptor expressed in HEK293 cells assessed as intracellular IP3 accumulation; format: functional, cell-based; procedure, shortened: as §3
Chain of 5-hydroxytryptamine receptor 2B (P41595 whole entry): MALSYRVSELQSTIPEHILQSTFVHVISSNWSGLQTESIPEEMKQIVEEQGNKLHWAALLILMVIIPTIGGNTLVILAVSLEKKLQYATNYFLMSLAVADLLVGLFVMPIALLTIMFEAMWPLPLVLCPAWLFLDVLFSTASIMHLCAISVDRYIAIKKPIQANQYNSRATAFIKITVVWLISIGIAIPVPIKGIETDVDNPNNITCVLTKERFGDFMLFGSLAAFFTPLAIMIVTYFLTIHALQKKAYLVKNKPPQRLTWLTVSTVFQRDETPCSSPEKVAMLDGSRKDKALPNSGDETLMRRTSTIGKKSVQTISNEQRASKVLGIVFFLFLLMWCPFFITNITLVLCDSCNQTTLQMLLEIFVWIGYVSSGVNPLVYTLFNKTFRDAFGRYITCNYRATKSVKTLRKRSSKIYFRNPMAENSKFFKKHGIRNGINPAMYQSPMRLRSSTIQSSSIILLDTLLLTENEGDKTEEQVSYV

[22] = biological target: Serotonin 2 receptors; 5-HT2a & 5-HT2c (Homo sapiens) (UniProt P28223+P28335); assay: Selectivity ratio of pEC50 for human 5HT2A to pEC50 for human 5HT2C
Chain of Serotonin 2 receptors; 5-HT2a & 5-HT2c (Homo sapiens) (P28223 whole entry, looked up, one chain of several): as the sequence (P28223 whole entry) above

Homo sapiens = species: Homo sapiens; assay: Selectivity ratio of pEC50 for human 5HT2B to pEC50 for human 5HT2C

| Compound | inhibition in vivo at 25 µmol/kg (Rattus norvegicus [2]) [%] | inhibition in vivo at 50 µmol/kg (Rattus norvegicus [3]) [%] | inhibition in vivo at 100 µmol/kg (Rattus norvegicus [4]) [%] | EC50 [19] [nM] | EC50 [20] [nM] | EC50 [21] [nM] | Selectivity ratio [22] | Selectivity ratio (Homo sapiens) | further results |
| --- | --- | --- | --- | --- | --- | --- | --- | --- | --- |
| C[C@H]1CNCCc2ccc(Cl)cc21 [LORCASERIN] | 58 | 77 | 82 |  |  |  |  |  | inhibition in vivo at 12.5 µmol/kg (Rattus norvegicus [1]): 34%; ED50 (Rattus norvegicus [5]): 18 mg/kg; half-life [6]: 3.1 h; half-life [7]: 3.7 h; clearance [8]: 102 mL/min/kg; Vd [9]: 18 L/kg; Tmax [10]: 0.5 h; Cmax [11]: 260 ng/mL; AUC(0-inf) [12]: 800 ng·h/mL; AUC(0-inf) [13]: 1400 ng·h/mL; bioavailability [14]: 86%; Activity (Rattus norvegicus [15]): 8.5%; Activity (Rattus norvegicus [16]): 17.02%; Activity (Rattus norvegicus [17]): 15.75%; Activity (Rattus norvegicus [18]): 14.03% |
| C[C@H]1CNCCc2cc(Cl)c(Cl)cc21 | 16 | 40 | 66 | 10 | 3.98 | 39.8 | 0.4 | 1 |  |
| CC[C@H]1CNCCc2ccc(Cl)cc21 |  |  |  | 251 | 39.8 | 251 | 0.8 | 0.8 |  |
| COc1cc2c(cc1Cl)C(C)CNCC2 (racemic) [listing 1 of 2 here] | 38 | 52 | 71 | 63.1 | 7.94 | 63.1 |  |  |  |
| COc1ccc2c(c1)CCNCC2C (racemic) |  |  |  | > 10000 | 1260 | > 10000 |  |  |  |
| c1ccc2c(c1)CCNCC2 |  |  |  | > 10000 | 3160 | > 10000 |  |  |  |
| CC1CNCCc2ccc(Cl)cc21 (racemic) | 52 | 62 | 81 |  |  |  |  |  |  |
| CC1CNCCc2cc(Cl)c(Cl)cc21 (racemic) | 33 | 44 | 60 | 20 |  | 50.1 | 0.7 | 1.1 |  |
| COc1cc2c(cc1Cl)C(C)CNCC2 (single isomer, unassigned; form 2) [listing 1 of 2 here] |  |  |  |  |  |  | 0.7 | 0.8 |  |
| CC1CNCCc2ccc(Br)cc21 (racemic) |  |  |  | 501 | 10 | 2000 | 1.7 | 2.3 |  |
| C[C@@H]1CNCCc2ccc(Cl)c(F)c21 |  |  |  | 1000 | 3.98 | > 10000 | 2.4 | > 3.4 |  |
| C[C@@H]1CNCCc2ccc(C(F)(F)F)cc21 | 18 | 45 |  | 100 | 10 | 794 | 1 | 1.9 | inhibition in vivo at 12.5 µmol/kg (Rattus norvegicus [1]): 16% |
| COc1cc2c(cc1Cl)C(C)CNCC2 (single isomer, unassigned; form 1) [listing 1 of 2 here] |  |  |  |  |  |  | 1.4 | 1.7 |  |
| CC1CNCCc2ccc(Cl)c(Cl)c21 (racemic) |  |  |  | 200 | 7.94 | 1580 | 1.4 | 2.3 |  |
| CC1CNCCc2c(Cl)cc(Cl)cc21 (centres undefined) |  |  |  | 126 |  | 794 | 0.8 | 1.6 |  |
| CC1CNCCc2ccc(Cl)c(F)c21 (racemic) |  |  |  | 794 | 20 | 2510 | 1.6 | 2.1 |  |
| C[C@H]1CNCCc2ccc(Cl)c(Cl)c21 |  |  |  | 2510 | 316 | > 10000 |  |  |  |
| CC1CNCCc2cccc(Cl)c21 (racemic) |  |  |  | > 10000 | 794 | > 10000 |  |  |  |
| COc1cc2c(cc1Cl)C(C)CNCC2 (single isomer, unassigned; form 2) [listing 2 of 2 here] | 60 | 66 | 77 | 31.6 | 6.31 | 39.8 |  |  |  |

| Compound | inhibition in vivo at 25 µmol/kg (Rattus norvegicus [2]) [%] | inhibition in vivo at 50 µmol/kg (Rattus norvegicus [3]) [%] | inhibition in vivo at 100 µmol/kg (Rattus norvegicus [4]) [%] | EC50 [19] [nM] | EC50 [20] [nM] | EC50 [21] [nM] | Selectivity ratio [22] | Selectivity ratio (Homo sapiens) | further results |
| --- | --- | --- | --- | --- | --- | --- | --- | --- | --- |
| COc1cc2c(cc1Cl)CCNCC2C (racemic) |  |  |  | 100 | 50.1 | 200 | 0.3 | 0.6 |  |
| CC1CNCCc2cc(Cl)ccc21 (racemic) |  |  |  | 158 | 25.1 | 501 | 0.8 | 1.3 |  |
| C[C@H](N)Cc1cccc(C(F)(F)F)c1 [NORDEXFENFLURAMINE] |  |  |  | 200 | 25.1 | 15.8 | 0.9 | -0.2 |  |
| C[C@H](N)Cn1ccc2cc(F)c(Cl)cc21 |  |  |  | 50.1 | 3.98 | 1.58 | 1.1 | -0.4 |  |
| CC1(C)CNCCc2ccc(Cl)cc21 |  |  |  | 1580 | 200 | > 10000 |  |  |  |
| CC1CNCCc2cc(F)c(Cl)cc21 (racemic) | 30 | 41 | 58 | 63.1 | 6.31 | 316 | 1 | 1.7 |  |
| COc1cc2c(cc1Cl)C(C)CNCC2 (single isomer, unassigned; form 1) [listing 2 of 2 here] | 32 | 36 | 43 | 200 | 7.94 | 398 |  |  |  |
| COc1cc2c(cc1Cl)C(C)CNCC2 (racemic) [listing 2 of 2 here] |  |  |  |  |  |  | 0.9 | 0.9 |  |
| CC1CNCCc2ccc(F)cc21 (racemic) |  |  |  |  | 398 | > 10000 |  |  |  |
| CC1CNCCc2ccc(C(F)(F)F)cc21 (racemic) |  |  |  |  | 6.31 | 794 | 1.2 | 2.1 |  |
| C[C@@H]1CNCCc2ccc(Cl)c(Cl)c21 | 19 | 41 | 69 | 126 | 3.16 | 1260 | 1.6 | 2.6 |  |
| COc1ccc2c(c1)C(C)CNCC2 (racemic) |  |  |  | 251 | 200 | 5010 |  |  |  |
| CC1CNCCc2c(Cl)cccc21 (racemic) |  |  |  | > 10000 | 794 | > 10000 |  |  |  |
| Clc1ccc2c(c1)CCNCC2 | 63 | 68 | 85 | 100 | 12.6 |  | 0.9 | 1.9 |  |
| C[C@@H]1CNCCc2ccc(Cl)cc21 | 26 | 41 | 73 |  |  |  |  |  | inhibition in vivo at 12.5 µmol/kg (Rattus norvegicus [1]): 7% |
| C[C@H]1CNCCc2ccc(C(F)(F)F)cc21 | 22 | 41 |  | 126 | 7.94 | 501 | 1.2 | 1.8 | inhibition in vivo at 12.5 µmol/kg (Rattus norvegicus [1]): 14% |
| CC1CNCCc2ccccc21 (racemic) |  |  |  |  | 316 | 3980 |  |  |  |
| CC[C@@H]1CNCCc2ccc(Cl)cc21 |  |  |  | 316 | 20 | 631 | 1.2 | 1.5 |  |
| C[C@@H]1CNCCc2cc(Cl)c(Cl)cc21 | 54 | 58 | 74 | 100 | 7.94 | 251 | 1.1 | 1.5 |  |
